By inhibition in vivo is commonly meant the change of the read-out against control, counted positive when it falls.

For series [1], the system named is Rattus norvegicus. Nature of the series: Hypolipidemic activity in Wistar rat assessed as reduction in plasma triglyceride level at 446 umol/kg/day administered through diet for 4 days. In kind it is functional. To be noted: 96 h.
Series [2] has as its system Rattus norvegicus. Kind of series: Hypolipidemic activity in Wistar rat assessed as reduction in plasma cholesterol level at 446 umol/kg/day administered through diet for 4 days. In kind it is functional. The following applies: 96 h. The method in brief:
(§1)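 Young male Wistar rats, 170-190 g initial weight, groups of six, given compound mixed thoroughly into Purina Lab Chow ad libitum for 4 or 10 days as stated. Daily dose calculated from food consumption and body weight. Bled by cardiac puncture at end of treatment; plasma cholesterol measured by automated procedure. Expressed as percent reduction versus simultaneous untreated control group; Student's t test.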

For series [3], the system named is Rattus norvegicus. Kind of series: Increase in cholesterol level in Wistar rat liver at 446 umol/kg/day administered through diet for 4 days. In kind it is ADME, organism-based. To be noted: in vivo, po, 96 h.
Series [4] concerns Rattus norvegicus. Nature of the series: Increase in liver weight in Wistar rat at 446 umol/kg/day administered through diet for 4 days. To be noted: in vivo, po, 96 h. In kind it is ADME, organism-based.
In series [5] the test system is Rattus norvegicus. Nature of the series: Hypolipidemic activity in Wistar rat assessed as reduction in plasma triglyceride level at 459 umol/kg/day administered through diet for 10 days. In kind it is functional. To be noted: 240 h.
Series [6] has as its system Rattus norvegicus. Kind of series: Hypolipidemic activity in Wistar rat assessed as reduction in plasma cholesterol level at 459 umol/kg/day administered through diet for 10 days. Type of series: functional. To be noted: 240 h. The method in brief: as §1
Series [7] concerns Rattus norvegicus. Kind of series: Increase in liver weight in Wistar rat at 459 umol/kg/day administered through diet for 10 days. To be noted: in vivo, po, 240 h. Type of series: ADME, organism-based.
Series [8] concerns Rattus norvegicus. Nature of the series: Increase in cholesterol level in Wistar rat liver at 459 umol/kg/day administered through diet for 10 days. Type of series: ADME, organism-based. To be noted: in vivo, po, 240 h.
The test system of series [9] is Rattus norvegicus. Kind of series: Hypolipidemic activity in Wistar rat assessed as reduction in plasma triglyceride level at 499 umol/kg/day administered through diet for 4 days. In kind it is functional. To be noted: 96 h. Put shortly:
(§2)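 Young male Wistar rats (initial weight 170-190 g), groups of six, fed compound mixed into Purina Lab Chow ad libitum for 4 or 10 days; daily dose calculated from food consumption and body weight. Bled by cardiac puncture; plasma cholesterol and triglycerides by automated procedures; percent reduction versus simultaneous untreated controls, Student's t test.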

Series [10] has as its system Rattus norvegicus. Kind of series: Hypolipidemic activity in Wistar rat assessed as reduction in plasma cholesterol level at 499 umol/kg/day administered through diet for 4 days. Type of series: functional. The following applies: 96 h. The method in brief:
as §1

Series [11] has as its system Rattus norvegicus. Kind of series: Increase in liver weight in Wistar rat at 499 umol/kg/day administered through diet for 4 days. In kind it is ADME, organism-based. To be noted: in vivo, po, 96 h. The method in brief: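 Male Wistar rats (170-190 g initial), groups of six, dosed via diet ad libitum for 4 or 10 days, daily dose from food consumption. Liver wet weight measured, expressed as g/100 g final body weight, compared with untreated controls run simultaneously.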

Series [12] relates to Rattus norvegicus. Kind of series: Increase in cholesterol level in Wistar rat liver at 499 umol/kg/day administered through diet for 4 days. In kind it is ADME, organism-based. To be noted: in vivo, po, 96 h.
Series [13] concerns Rattus norvegicus. Kind of series: Hypolipidemic activity in Wistar rat assessed as reduction in plasma triglyceride level at 339 umol/kg/day administered through diet for 4 days. Type of series: functional. To be noted: 96 h. The method in brief: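 Young male Wistar rats (170-190 g initial weight), groups of six, were fed compound mixed into lab chow ad libitum for 4 or 10 days alongside an untreated control group. Daily dose was calculated from food consumption and body weight. Rats were bled by cardiac puncture, and plasma triglyceride was measured by automated procedure. Results are expressed as percent reduction from simultaneous controls, with Student's t test.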

Series [14] has as its system Rattus norvegicus. Nature of the series: Hypolipidemic activity in Wistar rat assessed as reduction in plasma cholesterol level at 339 umol/kg/day administered through diet for 4 days. The following applies: 96 h. In kind it is functional. Put shortly: (§3)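 Young male Wistar rats, 170-190 g at start, in groups of six, given compound mixed into Purina Lab Chow ad libitum for 4 or 10 days as stated. Daily dose was calculated from food consumption and body weight. Plasma was taken by cardiac puncture at the end and cholesterol measured by automated procedure. Results are % reduction versus a concurrent untreated control group, with Student's t test.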

Series [15] deals with Rattus norvegicus. Kind of series: Increase in liver weight in Wistar rat at 339 umol/kg/day administered through diet for 4 days. Type of series: ADME, organism-based. To be noted: in vivo, po, 96 h.
Series [16] deals with Rattus norvegicus. Kind of series: Increase in cholesterol level in Wistar rat liver at 339 umol/kg/day administered through diet for 4 days. Type of series: ADME, organism-based. To be noted: in vivo, po, 96 h.
Series [17] concerns Rattus norvegicus. Kind of series: Hypolipidemic activity in Wistar rat assessed as reduction in plasma triglyceride level at 509 umol/kg/day administered through diet for 4 days. Type of series: functional. To be noted: 96 h.
Series [18] has as its system Rattus norvegicus. Kind of series: Hypolipidemic activity in Wistar rat assessed as reduction in plasma cholesterol level at 509 umol/kg/day administered through diet for 4 days. Type of series: functional. The following applies: 96 h. The method in brief:
as §1

The subject of series [19] is Rattus norvegicus. Kind of series: Increase in cholesterol level in Wistar rat liver at 509 umol/kg/day administered through diet for 4 days. In kind it is ADME, organism-based. To be noted: in vivo, po, 96 h.
Series [20] relates to Rattus norvegicus. Nature of the series: Increase in liver weight in Wistar rat at 509 umol/kg/day administered through diet for 4 days. In kind it is ADME, organism-based. To be noted: in vivo, po, 96 h.
Series [21] deals with Rattus norvegicus. Nature of the series: Hypolipidemic activity in Wistar rat assessed as reduction in plasma triglyceride level at 312 umol/kg/day administered through diet for 10 days. To be noted: 240 h. In kind it is functional. Put shortly:
(§4)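 Young male Wistar rats, 170-190 g initial weight, six per group, fed drug mixed thoroughly into Purina Lab Chow ad libitum for the stated days; daily dose calculated from food consumption and body weight. Bled by cardiac puncture at end; plasma cholesterol and triglycerides by automated procedures, expressed as percent reduction versus simultaneous untreated controls; Student's t test.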

Series [22] deals with Rattus norvegicus. Kind of series: Hypolipidemic activity in Wistar rat assessed as reduction in plasma cholesterol level at 312 umol/kg/day administered through diet for 10 days. In kind it is functional. The following applies: 240 h. The method in brief:
as §3

For series [23], the system named is Rattus norvegicus. Kind of series: Increase in liver weight in Wistar rat at 312 umol/kg/day administered through diet for 10 days. In kind it is ADME, organism-based. To be noted: in vivo, po, 240 h.
In series [24] the test system is Rattus norvegicus. Nature of the series: Increase in cholesterol level in Wistar rat liver at 312 umol/kg/day administered through diet for 10 days. The following applies: in vivo, po, 240 h. In kind it is ADME, organism-based.
Series [25] deals with Rattus norvegicus. Nature of the series: Hypolipidemic activity in Wistar rat assessed as reduction in plasma triglyceride level at 406 umol/kg/day administered through diet for 4 days. In kind it is functional. To be noted: 96 h.
Series [26] relates to Rattus norvegicus. Kind of series: Hypolipidemic activity in Wistar rat assessed as reduction in plasma cholesterol level at 406 umol/kg/day administered through diet for 4 days. In kind it is functional. To be noted: 96 h. Put shortly:
as §3

Series [27] deals with Rattus norvegicus. Nature of the series: Increase in liver weight in Wistar rat at 406 umol/kg/day administered through diet for 4 days. In kind it is ADME, organism-based. To be noted: in vivo, po, 96 h.
Series [28] deals with Rattus norvegicus. Kind of series: Increase in cholesterol level in Wistar rat liver at 406 umol/kg/day administered through diet for 4 days. In kind it is ADME, organism-based. To be noted: in vivo, po, 96 h.
For series [29], the system named is Rattus norvegicus. Nature of the series: Hypolipidemic activity in Wistar rat assessed as reduction in plasma triglyceride level at 332 umol/kg/day administered through diet for 10 days. To be noted: 240 h. In kind it is functional. Put shortly: as §4
In series [30] the test system is Rattus norvegicus. Nature of the series: Hypolipidemic activity in Wistar rat assessed as reduction in plasma triglyceride level at 169 umol/kg/day administered through diet for 10 days. In kind it is functional. The following applies: 240 h. Put shortly:
as §4

The subject of series [31] is Rattus norvegicus. Kind of series: Hypolipidemic activity in Wistar rat assessed as reduction in plasma triglyceride level at 84 umol/kg/day administered through diet for 10 days. In kind it is functional. The following applies: 240 h.
For series [32], the system named is Rattus norvegicus. Nature of the series: Hypolipidemic activity in Wistar rat assessed as reduction in plasma cholesterol level at 332 umol/kg/day administered through diet for 10 days. Type of series: functional. To be noted: 240 h. Put shortly: as §3
Series [33] deals with Rattus norvegicus. Kind of series: Hypolipidemic activity in Wistar rat assessed as reduction in plasma cholesterol level at 169 umol/kg/day administered through diet for 10 days. Type of series: functional. To be noted: 240 h. Put shortly: as §3
For series [34], the system named is Rattus norvegicus. Kind of series: Hypolipidemic activity in Wistar rat assessed as reduction in plasma cholesterol level at 84 umol/kg/day administered through diet for 10 days. In kind it is functional. To be noted: AT84, Plasma, 240 h. Put shortly: as §2
The subject of series [35] is Rattus norvegicus. Kind of series: Increase in liver weight in Wistar rat at 332 umol/kg/day administered through diet for 10 days. Type of series: ADME, organism-based. The following applies: in vivo, po, 240 h.
For series [36], the system named is Rattus norvegicus. Nature of the series: Increase in liver weight in Wistar rat at 169 umol/kg/day administered through diet for 10 days. Type of series: ADME, organism-based. To be noted: in vivo, po, 240 h.
The subject of series [37] is Rattus norvegicus. Kind of series: Increase in liver weight in Wistar rat at 84 umol/kg/day administered through diet for 10 days. In kind it is ADME, organism-based. The following applies: in vivo, po, 240 h.
Series [38] has as its system Rattus norvegicus. Kind of series: Increase in cholesterol level in Wistar rat liver at 332 umol/kg/day administered through diet for 10 days. In kind it is ADME, organism-based. To be noted: in vivo, po, 240 h.
Series [39] relates to Rattus norvegicus. Kind of series: Increase in cholesterol level in Wistar rat liver at 169 umol/kg/day administered through diet for 10 days. The following applies: in vivo, po, 240 h. Type of series: ADME, organism-based.
In series [40] the test system is Rattus norvegicus. Nature of the series: Increase in cholesterol level in Wistar rat liver at 84 umol/kg/day administered through diet for 10 days. In kind it is ADME, organism-based. The following applies: in vivo, po, 240 h.

`CCCCCCCCCCCCCCOc1ccc(OCC(=O)OC)cc1`: the inhibition in vivo at 446 µmol/kg in [1] was 0%; in series [2] it was 10%. In addition, the results for the Activity in series [3] and in series [4] were 0% and 4%, respectively.

Consider `CCCCCCCCCCCCCCOc1ccc(C(N)=O)cc1`, for which the inhibition in vivo at 459 µmol/kg in series [5] amounted to 0%; in series [6], 3%. For the same compound, the Activity in [7] and in [8] was 0% each time.

For the compound `CCCCCCCCCCCCCCOc1ccc(C=O)cc1`, the inhibition in vivo at 499 µmol/kg in series [9] came out at 68%; in series [10], 25%. Further, the Activity worked out at 18% in series [11] and 12% in series [12].

For `CCCCCCCCCCCCCCCCOc1ccc(C(=O)CC(=O)OC)cc1`, the inhibition in vivo at 339 µmol/kg in [13] came to 57%; in series [14], 32%. Besides, the Activity in [15] was 18%; in [16] it was 2%.

On to `CCCCCCCCCCCCCCOc1ccc(C)cc1`, for which the results for the inhibition in vivo at 509 µmol/kg in [17] and in [18] were 30% and 0%, respectively. Further, the Activity is given as 0% in series [19] and 10% in [20].

Consider `CCCCCCCCCCCCCCOc1ccc(C(=O)CC(=O)OCCNC(C)=O)cc1`, for which the inhibition in vivo at 312 µmol/kg in series [21] was 60%; in series [22], 35%. Further, the Activity is on record as 15% in [23] and 8% in series [24].

For the compound `CCCCCCCCCCCCCCOc1ccc(COC(C)=O)cc1`, the inhibition in vivo at 406 µmol/kg worked out at 62% in [25] and 22% in series [26]. In addition, the Activity in series [27] came out at 17%; in series [28], 11%.

Consider `CCCCCCCCCCCCCCOc1ccc(C(=O)CC(=O)OCc2ccccc2)cc1`, for which the inhibition in vivo at 332 µmol/kg in series [29] was 43%; in series [32] it was 24%. Also, the inhibition in vivo at 169 µmol/kg in series [30] worked out at 70%; in [33] it was 15%. For the same compound, the inhibition in vivo at 84 µmol/kg in series [31] was found to be 8%; in [34] it was 16%. In addition, the Activity is listed as 5% in series [35]; 1% in [36]; 0% in series [37]; 10% in series [38]; 2% in [39]; 0% in series [40].

Values taken from ChEMBL document CHEMBL3272012, “5-(Tetradecyloxy)-2-furancarboxylic acid and related hypolipidemic fatty acid-like alkyloxyarylcarboxylic acids” (J Med Chem, 1977).
